≈ marks a conversion by molar mass, not a printed value. Calls of active or inactive are those of the source. The calls are words filed in the database; no cut-off is given here.
Columns and labels:
[1] = tested on: Nannizzia gypsea; experiment: Antifungal activity against Microsporum gypseum C 115 by agar dilution method; format: functional
Procedure, shortened: (§1)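 Dermatophytes were tested by agar dilution on Sabouraud chloramphenicol agar in 96-well plates. DMSO stock solutions were serially two-fold diluted into the medium to give final concentrations of 0.10–50 µg/mL, with DMSO not exceeding 2%. Each well received 5 µL of spore suspension.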

[2] = tested on: Epidermophyton floccosum; experiment: Antifungal activity against Epidermophyton floccosum C 114 by agar dilution method; format: functional; procedure, shortened: as §1
[3] = tested on: Epidermophyton floccosum; experiment: Antifungal activity against Epidermophyton floccosum C 114 up to 50 ug/mL by agar dilution method; format: functional, organism-based; procedure, shortened: as §1
[4] = tested on: Saccharomyces cerevisiae; experiment: Antifungal activity against Saccharomyces cerevisiae ATCC 9763 by agar dilution method; format: functional, organism-based
Procedure, shortened: (§2)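 Sabouraud chloramphenicol agar dilution in 96-well plates. Strains were grown on Sabouraud chloramphenicol agar slants for 48 h at 30 °C and suspended in sterile distilled water, adjusted to 10^6 viable cells/mL. DMSO stocks were serially two-fold diluted into the agar to give 0.10–50 µg/mL, with DMSO ≤2% final. 5 µL inoculum per well; incubated 24, 48 or 72 h at 30 °C per control growth; MIC recorded.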

[5] = tested on: Candida albicans; experiment: Antifungal activity against Candida albicans ATCC 10231 by agar dilution method; format: functional, organism-based; procedure, shortened: as §2
[6] = tested on: Trichophyton rubrum; experiment: Antifungal activity against Trichophyton rubrum C 113 by agar dilution method; format: functional; procedure, shortened: as §1
[7] = tested on: Aspergillus niger; experiment: Antifungal activity against Aspergillus niger ATCC 9029 by agar dilution method; format: functional, organism-based; procedure, shortened: as §2
[8] = tested on: Trichophyton mentagrophytes; experiment: Antifungal activity against Trichophyton mentagrophytes ATCC 9972 up to 50 ug/mL by agar dilution method; format: functional, organism-based; procedure, shortened: as §1
[9] = tested on: Trichophyton rubrum; experiment: Antifungal activity against Trichophyton rubrum C 113 up to 50 ug/mL by agar dilution method; format: functional, organism-based; procedure, shortened: as §1
[10] = tested on: Microsporum canis; experiment: Antifungal activity against Microsporum canis C 112 by agar dilution method; format: functional; procedure, shortened: as §1
[11] = tested on: Cryptococcus neoformans; experiment: Antifungal activity against Cryptococcus neoformans ATCC 32264 by agar dilution method; format: functional, organism-based; procedure, shortened: as §2
[12] = tested on: Aspergillus fumigatus; experiment: Antifungal activity against Aspergillus fumigatus ATCC 26934 by agar dilution method; format: functional, organism-based; procedure, shortened: as §2
[13] = tested on: Aspergillus flavus; experiment: Antifungal activity against Aspergillus flavus ATCC 9170 by agar dilution method; format: functional, organism-based; procedure, shortened: as §2
[14] = tested on: Nannizzia gypsea; experiment: Antifungal activity against Microsporum gypseum C 115 up to 50 ug/mL by agar dilution method; format: functional, organism-based; procedure, shortened: as §1
[15] = tested on: Microsporum canis; experiment: Antifungal activity against Microsporum canis C 112 up to 50 ug/mL by agar dilution method; format: functional, organism-based; procedure, shortened: as §1
[16] = tested on: Trichophyton mentagrophytes; experiment: Antifungal activity against Trichophyton mentagrophytes ATCC by agar dilution method; format: functional; procedure, shortened: as §1

Compound: CCC(=O)c1ccc2ccccc2c1
- MIC [1]: 40 µg/mL (≈ 217 µM)
- MIC [2]: 40 µg/mL (≈ 217 µM)
- Activity [3]: inactive
- Activity [4]: inactive
- Activity [5]: inactive
- MIC [6]: 40 µg/mL (≈ 217 µM)
- Activity [7]: inactive
- Activity [8]: inactive
- Activity [9]: inactive
- MIC [10]: 50 µg/mL (≈ 271 µM)
- Activity [11]: inactive
- Activity [12]: inactive
- Activity [13]: inactive
- Activity [14]: inactive
- Activity [15]: inactive
- MIC [16]: 25 µg/mL (≈ 136 µM)

Compound: CC(Cl)C(=O)c1cc2ccccc2c2ccccc12 (configuration not stated)
- MIC [1]: 10 µg/mL (≈ 37.2 µM)
- MIC [2]: 15 µg/mL (≈ 55.8 µM)
- Activity [3]: inactive
- Activity [4]: inactive
- Activity [5]: inactive
- MIC [6]: 1.5 µg/mL (≈ 5.58 µM)
- Activity [7]: inactive
- Activity [8]: inactive
- Activity [9]: inactive
- MIC [10]: 3 µg/mL (≈ 11.2 µM)
- Activity [11]: inactive
- Activity [12]: inactive
- Activity [13]: inactive
- Activity [14]: inactive
- MIC [16]: 3 µg/mL (≈ 11.2 µM)

Compound: CC(C)C(=O)c1cc2ccccc2c2ccccc12
- MIC [1]: 20 µg/mL (≈ 80.5 µM)
- MIC [2]: 20 µg/mL (≈ 80.5 µM)
- Activity [4]: inactive
- Activity [5]: inactive
- MIC [6]: 20 µg/mL (≈ 80.5 µM)
- Activity [7]: inactive
- MIC [10]: 20 µg/mL (≈ 80.5 µM)
- Activity [11]: inactive
- Activity [12]: inactive
- Activity [13]: inactive
- MIC [16]: 6.25 µg/mL (≈ 25.2 µM)

Compound: CC(Br)C(=O)C1CCCCC1 (configuration not stated)
- MIC [1]: > 50 µg/mL
- MIC [2]: > 50 µg/mL
- Activity [4]: inactive
- Activity [5]: inactive
- MIC [6]: > 50 µg/mL
- Activity [7]: inactive
- MIC [10]: > 50 µg/mL
- Activity [11]: inactive
- Activity [12]: inactive
- Activity [13]: inactive
- MIC [16]: 50 µg/mL (≈ 228 µM)

Compound: COc1ccc(C(=O)C(C)Cl)cc1OC (configuration not stated)
- MIC [1]: 12.5 µg/mL (≈ 54.7 µM)
- MIC [2]: 0.15 µg/mL (≈ 0.656 µM)
- Activity [4]: inactive
- Activity [5]: inactive
- MIC [6]: 10 µg/mL (≈ 43.7 µM)
- Activity [7]: inactive
- Activity [8]: inactive
- MIC [10]: 3.12 µg/mL (≈ 13.6 µM)
- Activity [11]: inactive
- Activity [12]: inactive
- Activity [13]: inactive
- MIC [16]: 12.5 µg/mL (≈ 54.7 µM)

Compound: CC(C)C(O)c1cc2ccccc2c2ccccc12 (configuration not stated)
- MIC [1]: 6.25 µg/mL (≈ 25 µM)
- MIC [2]: 10 µg/mL (≈ 39.9 µM)
- Activity [4]: inactive
- Activity [5]: inactive
- MIC [6]: 10 µg/mL (≈ 39.9 µM)
- Activity [7]: inactive
- MIC [10]: 6.25 µg/mL (≈ 25 µM)
- Activity [11]: inactive
- Activity [12]: inactive
- Activity [13]: inactive
- MIC [16]: 6.25 µg/mL (≈ 25 µM)

Compound: CC(Br)C(=O)c1ccc2c(c1)OCO2 (configuration not stated)
- MIC [1]: 25 µg/mL (≈ 97.2 µM)
- MIC [2]: 6.25 µg/mL (≈ 24.3 µM)
- Activity [4]: inactive
- Activity [5]: inactive
- MIC [6]: 12.5 µg/mL (≈ 48.6 µM)
- Activity [7]: inactive
- Activity [8]: inactive
- MIC [10]: 3.12 µg/mL (≈ 12.1 µM)
- Activity [11]: inactive
- Activity [12]: inactive
- Activity [13]: inactive
- MIC [16]: 20 µg/mL (≈ 77.8 µM)

Compound: CCC(=O)c1cc2ccccc2c2ccccc12
- MIC [1]: 6.25 µg/mL (≈ 26.7 µM)
- MIC [2]: 20 µg/mL (≈ 85.4 µM)
- Activity [4]: inactive
- Activity [5]: inactive
- MIC [6]: 6.25 µg/mL (≈ 26.7 µM)
- Activity [7]: inactive
- MIC [10]: 3 µg/mL (≈ 12.8 µM)
- Activity [11]: inactive
- Activity [12]: inactive
- Activity [13]: inactive
- MIC [16]: 3 µg/mL (≈ 12.8 µM)

Compound: c1ccc2c(c1)ccc1ccccc12 [PHENANTHRENE]
- MIC [1]: > 50 µg/mL
- MIC [2]: > 50 µg/mL
- Activity [4]: inactive
- Activity [5]: inactive
- MIC [6]: > 50 µg/mL
- Activity [7]: inactive
- MIC [10]: > 50 µg/mL
- Activity [11]: inactive
- Activity [12]: inactive
- Activity [13]: inactive
- MIC [16]: > 50 µg/mL

Compound: CC(C)C(O)c1ccc2ccccc2c1 (configuration not stated)
- MIC [1]: 25 µg/mL (≈ 125 µM)
- MIC [2]: 25 µg/mL (≈ 125 µM)
- Activity [4]: inactive
- Activity [5]: inactive
- MIC [6]: 12.5 µg/mL (≈ 62.4 µM)
- Activity [7]: inactive
- Activity [9]: inactive
- MIC [10]: 25 µg/mL (≈ 125 µM)
- Activity [11]: inactive
- Activity [12]: inactive
- Activity [13]: inactive
- MIC [16]: 12.5 µg/mL (≈ 62.4 µM)

Compound: CC(=O)N1CCN(c2ccc(OCC3COC(Cn4ccnc4)(c4ccc(Cl)cc4Cl)O3)cc2)CC1 (configuration not stated) [KETOCONAZOLE]
- MIC [1]: 6.25 µg/mL (≈ 11.8 µM)
- MIC [2]: 25 µg/mL (≈ 47 µM)
- Activity [4]: inactive
- Activity [5]: inactive
- MIC [6]: 15 µg/mL (≈ 28.2 µM)
- Activity [7]: inactive
- MIC [10]: 15 µg/mL (≈ 28.2 µM)
- Activity [11]: inactive
- Activity [12]: inactive
- Activity [13]: inactive
- MIC [16]: 12.5 µg/mL (≈ 23.5 µM)

Compound: c1ccc2ccccc2c1 [NAPHTHALENE]
- MIC [1]: > 50 µg/mL
- MIC [2]: > 50 µg/mL
- Activity [4]: inactive
- Activity [5]: inactive
- MIC [6]: > 50 µg/mL
- Activity [7]: inactive
- MIC [10]: > 50 µg/mL
- Activity [11]: inactive
- Activity [12]: inactive
- Activity [13]: inactive
- MIC [16]: > 50 µg/mL

Compound: COc1ccc(C(=O)C(C)Br)cc1OC (configuration not stated)
- MIC [1]: 40 µg/mL (≈ 146 µM)
- MIC [2]: 3 µg/mL (≈ 11 µM)
- Activity [4]: inactive
- Activity [5]: inactive
- MIC [6]: > 50 µg/mL
- Activity [7]: inactive
- Activity [8]: inactive
- Activity [9]: inactive
- MIC [10]: 12.5 µg/mL (≈ 45.8 µM)
- Activity [11]: inactive
- Activity [12]: inactive
- Activity [13]: inactive
- MIC [16]: 25 µg/mL (≈ 91.5 µM)

Compound: C[C@@H]1[C@H](O)[C@@H](C)/C=C/C=C/C=C/C=C/C=C/C=C/C=C/[C@H](O[C@@H]2O[C@H](C)[C@@H](O)[C@H](N)[C@@H]2O)C[C@@H]2O[C@](O)(C[C@@H](O)C[C@@H](O)[C@H](O)CC[C@@H](O)C[C@@H](O)CC(=O)O[C@H]1C)C[C@H](O)[C@H]2C(=O)O [AMPHOTERICIN B]
- MIC [1]: 6.25 µg/mL (≈ 6.76 µM)
- MIC [2]: 0.3 µg/mL (≈ 0.325 µM)
- Activity [4]: inactive
- Activity [5]: inactive
- MIC [6]: 25 µg/mL (≈ 27.1 µM)
- Activity [7]: inactive
- MIC [10]: > 50 µg/mL
- Activity [11]: inactive
- Activity [12]: inactive
- Activity [13]: inactive
- MIC [16]: 6.25 µg/mL (≈ 6.76 µM)

Compound: COc1cc(C(=O)C(C)Br)cc(OC)c1OC (configuration not stated)
- MIC [1]: 50 µg/mL (≈ 165 µM)
- MIC [2]: 8 µg/mL (≈ 26.4 µM)
- Activity [4]: inactive
- Activity [5]: inactive
- MIC [6]: > 50 µg/mL
- Activity [7]: inactive
- Activity [8]: inactive
- Activity [9]: inactive
- MIC [10]: 15 µg/mL (≈ 49.5 µM)
- Activity [11]: inactive
- Activity [12]: inactive
- Activity [13]: inactive
- Activity [14]: inactive
- MIC [16]: 12.5 µg/mL (≈ 41.2 µM)
